# Screens as filed in PubChem BioAssay.
# SUMO1 PPI mod = modulators of SUMO1 protein-protein interactions, primary screen, biochemical, uHTS | inhibition, % at 20 µM | SUMO1 binding to a labelled peptide, TR-FRET, 1 h | Small ubiquitin-related modifier 1 (Homo sapiens), P63165 | hit rate 0.33% among 360,000; in the data active = inhibition above about 37%
# LMPTP inh = LMPTP phosphatase inhibitors, primary screen, biochemical, fluorescence intensity, uHTS; Low molecular weight phosphotyrosine protein phosphatase (Homo sapiens), P24666; recombinant LMPTP-A, OMFP fluorogenic substrate; inhibition, % at 20 µM; hit rate 0.22% among 360,000; AID 651560, 2012;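 active = compounds that cut the enzyme signal by at least half of the control window in the single-dose screen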;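 also: plate controls were DMSO wells with enzyme plus substrate for no effect and substrate without enzyme for full effect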
#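 Assay system: LMPTP-A enzyme. Input: 0.625 nM LMPTP-A final. Probe or stimulus: 400 µM OMFP. Compound dosing: single 20 µM dose. Schedule: 50 min dark incubation at room temperature. Detection: fluorescence intensity of OMFP turnover product. Read-out: percent inhibition versus substrate-only and uninhibited controls. Benchmarks: no-enzyme low control, uninhibited high control.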
# Scp1 inh = Scp-1 phosphatase inhibitors, primary screen, biochemical, colorimetric, uHTS. Recombinant Scp1, phosphopeptide, malachite green phosphate absorbance. inhibition, % at 20 µM. hit rate 0.88% among 340,000. Carboxy-terminal domain RNA polymerase II polypeptide A small phosphatase 1 (Homo …. AID 493091, 2011;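 active = inhibition above about 50% at 20 µM, limit read from the data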;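 also: plate controls were DMSO wells with enzyme for no effect and wells lacking enzyme for full effect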
#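 System: SCP-1 catalytic domain; Reagent: Phospho 17-mer peptide substrate; Doses: one concentration, 20 µM, with 1.0% DMSO; Incubation: 45 min room-temperature reaction, 5 min colour, 30 min stabiliser; Signal: Phosphate-binding colour reagent, absorbance read at 630 nm.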
# DNMT1 block = human DNMT1 methyltransferase inhibitors, primary screen, biochemical, molecular beacon, fluorescence, HinP1I cleavage, uHTS; inhibition (reported as % activation of signal), % at 10 µM; hit rate 0.83% among 360,000; in the data active = inhibition above about 50%
# Target sequence (P26358 504-1616 limits assumed): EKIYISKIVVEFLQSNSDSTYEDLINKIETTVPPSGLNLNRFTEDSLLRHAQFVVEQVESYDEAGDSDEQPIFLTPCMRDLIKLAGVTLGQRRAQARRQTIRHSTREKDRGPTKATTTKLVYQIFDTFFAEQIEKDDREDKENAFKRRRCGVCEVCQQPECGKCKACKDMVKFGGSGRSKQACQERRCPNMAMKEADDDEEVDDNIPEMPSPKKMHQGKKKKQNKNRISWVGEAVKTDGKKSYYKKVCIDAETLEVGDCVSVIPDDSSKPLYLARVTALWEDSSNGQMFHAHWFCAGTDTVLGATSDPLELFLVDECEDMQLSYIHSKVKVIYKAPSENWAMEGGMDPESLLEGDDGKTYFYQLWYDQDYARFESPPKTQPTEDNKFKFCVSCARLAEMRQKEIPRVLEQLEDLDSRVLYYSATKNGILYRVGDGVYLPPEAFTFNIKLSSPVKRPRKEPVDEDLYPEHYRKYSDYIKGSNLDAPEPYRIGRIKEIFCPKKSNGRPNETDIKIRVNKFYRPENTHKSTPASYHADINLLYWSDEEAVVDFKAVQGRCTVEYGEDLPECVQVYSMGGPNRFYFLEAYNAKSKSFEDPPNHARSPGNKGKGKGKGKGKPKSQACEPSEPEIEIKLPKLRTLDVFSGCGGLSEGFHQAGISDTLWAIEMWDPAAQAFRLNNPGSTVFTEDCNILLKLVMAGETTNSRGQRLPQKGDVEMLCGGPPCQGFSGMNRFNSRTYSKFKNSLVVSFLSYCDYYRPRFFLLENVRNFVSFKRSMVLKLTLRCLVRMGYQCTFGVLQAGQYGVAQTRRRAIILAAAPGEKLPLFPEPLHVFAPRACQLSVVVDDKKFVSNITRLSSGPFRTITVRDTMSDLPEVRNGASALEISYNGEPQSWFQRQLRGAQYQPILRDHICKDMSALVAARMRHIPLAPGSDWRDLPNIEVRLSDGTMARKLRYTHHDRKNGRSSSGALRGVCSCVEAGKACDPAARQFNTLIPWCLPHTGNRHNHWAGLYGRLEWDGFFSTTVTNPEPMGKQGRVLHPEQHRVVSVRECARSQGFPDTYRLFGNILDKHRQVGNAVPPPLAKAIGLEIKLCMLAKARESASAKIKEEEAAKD
# STEP block = STEP phosphatase inhibitors, primary screen, biochemical, fluorescence intensity, uHTS. Tyrosine-protein phosphatase non-receptor type 5 (Homo sapiens), P54829. recombinant STEP, OMFP fluorogenic substrate. inhibition, % at 20 µM. hit rate 0.25% among 360,000;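 active = inhibition at 20 µM, scaled per plate between control wells, above about 37%, limit read from the data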;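 also: 0% = DMSO with enzyme and substrate and 100% = substrate only without enzyme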
#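 material = STEP tyrosine phosphatase | reagent = fluorogenic phosphatase substrate OMFP at 25 µM final | doses = single compound dose of 20 µM, 1% DMSO final | schedule = 20 min reaction, room temperature, in the dark | measured by = fluorescence, 480/540 nm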
# Scp-1 conf = Scp-1 phosphatase inhibitors, retest, confirmation, biochemical, colorimetric, single concentration | shares compounds with Scp1 inh | recombinant SCP-1 catalytic domain, phosphate release, malachite green absorbance | inhibition, % at 20 µM | hit rate 61% among 2,500 | AID 540281, 2011;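 also: plate controls were DMSO with enzyme for no effect and buffer wells lacking enzyme for full effect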
# MG interference = colorimetric readout interference by compounds, confirmation, artefact control for Scp-1 inhibitor project, biochemical, single concentration; apparent inhibition (interference), % at 20 µM; 2,500 tested, under 10 active; shares compounds with Scp1 inh; Colorimetric interference counterscreen, malachite green absorbance 630 nm;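 also: compounds added after enzyme reaction finished so only phosphate colour detection is probed; plate controls were DMSO wells with completed Scp-1 reaction for no effect and substrate wells lacking enzyme for full effect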
# Scp1 DSF = Scp-1 binding by thermal shift, confirmation, orthogonal assay for Scp-1 inhibitor project, biophysical, differential scanning fluorimetry; Recombinant SCP1, Sypro Orange thermal shift Tm; shares compounds with Scp1 inh; thermal shift relative to vanadate control, % at 40 µM; AID 540329, 2011; hit rate 25% among 1,500;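 active = substances whose mean melting-temperature shift, as a percentage of the reference inhibitor's shift, reaches about 5.3%, limit read from the data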;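 also: 0% = Tm of DMSO wells and 100% = Tm with sodium orthovanadate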
# DNMT1 inh conf = DNMT1 methyltransferase inhibitor retest, confirmation, biochemical, molecular beacon, fluorescence, single concentration; shares compounds with DNMT1 block; DNMT1 molecular beacon HinP1I cleavage; inhibition, % at 10 µM; hit rate 8% among 2,300; AID 602385, 2012;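 active = average inhibition of at least 30% in the single-concentration confirmation test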
# DNMT1 interf = counter-screen for DNMT1 inhibitors: spectral interference. shares compounds with DNMT1 block. DNMT1 molecular beacon spectral interference counterscreen, fluorescence 485/520. activation (fluorescence interference), % at 10 µM. hit rate 1% among 2,300. AID 602387;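 active = activation of at least 30% at 10 µM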;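 also: DNMT1 catalytic domain with a HinP1I cleavage step and a FAM/dabcyl DNA beacon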
# STEP inh conf = STEP phosphatase inhibitor hit confirmation, biochemical, fluorescence intensity, single concentration | shares compounds with STEP block | recombinant STEP, OMFP fluorogenic substrate | inhibition, % at 20 µM | hit rate 32% among 520 | AID 623866, 2012; call rule not given here;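 also: 0% = enzyme with substrate plus DMSO and 100% = substrate without enzyme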
# * marks the source's active call; other numbers are inactive results; · = no result shown. Sampled rows, rich in hits. Any-hit rate of the full collection: about 1.7%.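 The calls were made as follows, unless noted: active = inhibition of at least 30% at 20 µM; inactive = the rest.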
SMILES,SUMO1 PPI mod,LMPTP inh,Scp1 inh,DNMT1 block,STEP block,Scp-1 conf,MG interference,Scp1 DSF,STEP inh conf,others
CN(CCCC(=O)Nc1ccc(OC(F)F)cc1)S(=O)(=O)c1ccc(F)cc1,-1.0,0.3,-3.1,-2.4,0.0,·,·,·,·,
O=S(=O)(Nc1cccc(-n2cnnn2)c1)c1ccccc1F,-0.7,-1.3,-2.0,-0.1,-3.1,·,·,·,·,
Cc1ccc(-c2c(NCCc3ccccc3)c(=O)c2=O)cc1,5.0,26.1,89.0*,10.1,57.1*,59.0*,-10.1,-8.5,9.3,
O=C(Nc1ccc2c(c1)OCO2)c1cc(C2CCCN(C(=O)C3CCCCC3)C2)on1 (centres undefined),1.0,0.8,·,-2.6,2.4,·,·,·,·,
C=CC1=C(C(=O)O)N2C(=O)C(NC(=O)Cc3ccccc3)C2SC1 (centres undefined),84.7*,72.9*,96.2*,89.9*,87.9*,78.2*,-6.8,1.2,35.8*,DNMT1 inh conf=5.4;DNMT1 interf=4.1
Cc1ccc(Cn2c(C(C)Nc3nc(-c4ccc(C)cc4)cs3)nc3cc(Cl)c(Cl)cc32)cc1 (centres undefined),110.1*,24.2,60.8*,77.6*,78.1*,55.9*,1.7,4.4,26.2,DNMT1 inh conf=11.2;DNMT1 interf=4.5
Cc1ccc(NC(=O)COC(=O)CCCC2=NS(=O)(=O)c3ccccc3N2)cc1C,-3.5,-0.6,3.5,3.0,-1.2,·,·,·,·,
COC(=O)[C@]12CCCCC=C1N(Cc1cccc3ccccc13)C(=O)[C@H](CC(=O)N1CCCC1)C2,-1.3,-0.6,·,·,·,·,·,·,·,
CCc1c(C)[nH]n(-c2ccc(Oc3ccccc3)c(S(=O)(=O)O)c2)c1=O,13.0,1.5,79.0*,66.0*,52.9*,79.5*,-0.8,2.5,35.7*,
Clc1ccc(Br)cc1-c1nc(-c2ccncc2)no1,2.2,71.6*,102.5*,16.6,64.7*,34.6*,-4.3,-3.5,28.1,
O=c1oc2ccccc2c2[nH]ccc12,3.2,0.5,1.2,0.6,-1.7,·,·,·,·,
COc1ccc(S(=O)(=O)N2CCCCC2c2cc(C(=O)Nc3ccc(OC)cc3C)no2)cc1 (centres undefined),0.8,1.7,·,-0.9,-3.2,·,·,·,·,
CC(/C=N/NC(=O)c1ccc(Br)cc1)=C\c1ccccc1,-4.1,54.7*,94.1*,50.1*,54.9*,89.2*,-3.2,-20.7,-1.8,DNMT1 inh conf=1.2;DNMT1 interf=1.6
Cn1c2ccccc2c(=O)c2c(=O)n(C3CCCCCC3)c(C3CCCCC3)nc21,-6.6,11.6,96.9*,67.7*,60.0*,18.0,6.1,·,7.4,DNMT1 inh conf=0.5;DNMT1 interf=-5.1
COc1cccc(Nc2nn3c(=O)c4ccccc4nc3s2)c1,-7.6,17.6,60.4*,18.8,82.1*,57.9*,-1.9,6.1*,47.3*,
